How the values were obtained:
Rattus norvegicus [1] = assay: Anti-inflammatory activity in Wistar albino rat assessed as inhibition of carrageenan-induced paw edema at 50 mg/kg, po measured after 4 hrs relative to control; type: functional
Procedure, shortened: (§1)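 Adult male Wistar albino rats (100–150 g) were housed under a 12 h light cycle at 27 ± 2 °C with food and water. Paw edema was induced with carrageenan after oral dosing. […] Values are mean ± SEM, n = 5.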

[2] = Inhibition of soybean 15-LOX using arachidonic acid as substrate by enzyme immunoassay; design: species or system Glycine max
Procedure, shortened: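 Soybean 15-LOX inhibition was measured with an EIA kit following the manufacturer's instructions, in 0.1 M Tris-HCl buffer, pH 7.4. Compounds were dissolved in minimal DMSO and diluted to final concentrations of 0.001–10 μM, including 1, 5 and 10 μM. IC50 (μM) is the mean of two determinations.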

[3] = target: T1, Prostaglandin G/H synthase 1 (Ovis aries, UniProt P05979); assay: Inhibition of ovine COX-1 assessed as reduction in PGF2-alpha formation using arachidonic acid as substrate by enzyme immunoassay
T1 sequence (P05979 whole entry): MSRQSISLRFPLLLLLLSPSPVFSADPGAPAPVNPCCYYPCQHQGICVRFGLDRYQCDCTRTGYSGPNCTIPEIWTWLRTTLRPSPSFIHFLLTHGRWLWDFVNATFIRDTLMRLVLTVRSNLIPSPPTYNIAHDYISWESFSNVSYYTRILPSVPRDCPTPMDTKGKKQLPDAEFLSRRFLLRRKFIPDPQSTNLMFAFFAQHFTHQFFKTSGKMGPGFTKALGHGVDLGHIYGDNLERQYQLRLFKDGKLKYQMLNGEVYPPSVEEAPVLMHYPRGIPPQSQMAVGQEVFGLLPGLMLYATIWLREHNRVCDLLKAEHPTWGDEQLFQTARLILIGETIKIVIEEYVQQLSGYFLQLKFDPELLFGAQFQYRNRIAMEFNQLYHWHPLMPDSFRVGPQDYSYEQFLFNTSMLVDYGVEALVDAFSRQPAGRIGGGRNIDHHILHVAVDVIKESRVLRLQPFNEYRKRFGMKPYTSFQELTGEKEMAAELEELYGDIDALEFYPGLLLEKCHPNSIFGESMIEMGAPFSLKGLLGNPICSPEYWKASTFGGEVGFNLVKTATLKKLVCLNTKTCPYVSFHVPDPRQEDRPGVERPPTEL

Rattus norvegicus [4] = assay: Anti-inflammatory activity in Wistar albino rat assessed as inhibition of carrageenan-induced paw edema at 50 mg/kg, po measured after 2 hrs relative to control; type: functional; procedure, shortened: as §1
Rattus norvegicus [5] = assay: Ulcerogenicity in Wistar albino rat assessed as damage in gastric mucosa at 50 mg/kg, po qd for 3 days measured 1 hr post last dose; type: toxicity, organism-based; details: in vivo
Procedure, shortened: (§2)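 Rats were fasted 18 h, then dosed orally once daily for 3 consecutive days. Compounds were given in DMSO; controls received 10% aqueous DMSO (v/v). Ulcer index is the sum of % ulcer incidence/10, mean number of ulcers per stomach and mean ulcer severity. Values are mean ± SEM.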

Rattus norvegicus [6] = assay: Ulcerogenicity in Wistar albino rat assessed as damage in gastric mucosa at 30.9 umol/kg, po qd for 3 days measured 1 hr post last dose; type: toxicity, organism-based; details: in vivo; procedure, shortened: as §2
Rattus norvegicus [7] = assay: Anti-inflammatory activity against Wistar albino rat model of carrageenan-induced paw edema assessed as reduction in paw thickness at 15 mg/kg, po measured after 2 hrs relative to control; type: functional; procedure, shortened: as §1
Rattus norvegicus [8] = assay: Anti-inflammatory activity in Wistar albino rat assessed as inhibition of carrageenan-induced paw edema 15 mg/kg, po measured after 4 hrs relative to control; type: functional; procedure, shortened: as §1

Row | Structure (SMILES) | IC50 [2] [µM] | IC50 [3] [µM] | inhibition in vivo at 50 mg/kg (Rattus norvegicus [1]) [%] | inhibition in vivo at 50 mg/kg (Rattus norvegicus [4]) [%] | UI (Rattus norvegicus [5]) | UI (Rattus norvegicus [6]) | inhibition in vivo at 15 mg/kg (Rattus norvegicus [7]) [%] | inhibition (INH) (Rattus norvegicus [8]) [%]
1 | Cc1ccc(-c2cc(C(F)(F)F)nn2-c2ccc(S(N)(=O)=O)cc2)cc1 [CELECOXIB] |  |  |  |  |  | 2.9 | 59.7 | 65.63
2 | Cc1nc(-c2ccccc2)sc1-c1cc(C(F)(F)F)nn1-c1ccc(S(C)(=O)=O)cc1 | 3.98 | 4.8 | 51.6 | 53.2 | 2.78 |  |  | 
3 | Cc1nc(-c2ccccc2)sc1-c1ccnn1-c1ccc(S(C)(=O)=O)cc1 | 7.49 | 10.3 | 48.4 | 46.8 | 4.35 |  |  | 
4 | C/C(=N\Nc1ccc(S(C)(=O)=O)cc1)c1sc(-c2ccccc2)nc1C | 6.35 | 5.4 | 28.1 | 27.4 | 3.87 |  |  | 
5 | Cc1ccc(Cl)c(Nc2ccccc2C(=O)O)c1Cl [MECLOFENAMATE SODIUM] | 5.64 |  |  |  |  |  |  | 

More lines, main results first:

Row | IC50 [2] [µM] | IC50 [3] [µM] | Structure (SMILES) | inhibition in vivo at 50 mg/kg (Rattus norvegicus [1]) [%] | inhibition in vivo at 50 mg/kg (Rattus norvegicus [4]) [%] | UI (Rattus norvegicus [5]) | UI (Rattus norvegicus [6]) | inhibition in vivo at 15 mg/kg (Rattus norvegicus [7]) [%] | inhibition (INH) (Rattus norvegicus [8]) [%]
6 | 4.71 | 5.8 | COc1ccc([C@@H]2CC(c3sc(-c4ccccc4)nc3C)=NN2c2ccc(S(C)(=O)=O)cc2)cc1 | 28.1 | 27.5 | 3.83 |  |  | 
7 | 7.4 | 8.6 | COc1ccc(/C=C/C(=O)c2sc(-c3ccccc3)nc2C)cc1 | 46.9 | 43.8 | 4.08 |  |  | 
8 | 8.6 | 9.8 | C/C(=N\Nc1ccc(S(N)(=O)=O)cc1)c1sc(-c2ccccc2)nc1C | 37.1 | 33.9 | 2.65 |  |  | 
9 | 5.9 | 6.8 | COc1ccc([C@@H]2CC(c3sc(-c4ccccc4)nc3C)=NN2c2ccc(S(N)(=O)=O)cc2)cc1 | 42.2 | 37.1 | 3.79 |  |  | 
10 | 5.41 | 6.3 | Cc1nc(-c2ccccc2)sc1-c1cc(C(F)(F)F)nn1-c1ccc(S(N)(=O)=O)cc1 | 57.8 | 53.2 | 2.67 |  |  | 
11 | 8.68 | 9.8 | Cc1nc(-c2ccccc2)sc1-c1ccnn1-c1ccc(S(N)(=O)=O)cc1 | 54.7 | 54.8 | 2.48 |  |  | 
12 | 7.68 | 8.7 | Cc1nc(-c2ccccc2)sc1-c1ccnn1-c1ccc(S(=O)(=O)/N=C/N(C)C)cc1 | 51.6 | 53.2 | 2.93 |  |  | 
